# Assay results collected from several papers.
SMILES,tested on,test,system,setting,endpoint,value
C=C(C)[C@@H]1CC[C@]2(NCCN3CCS(=O)(=O)CC3)CC[C@]3(C)[C@H](CC[C@@H]4[C@@]5(C)CC=C(C6=CC[C@@](COc7ncccc7C#N)(C(=O)O)CC6)C(C)(C)[C@@H]5CC[C@]43C)[C@@H]12,,,"human, plasma","oral, 100 mg, 24 h, fed, tablet",concentration,408 ng/mL
CCCCCCCCCCCC(=O)NC(C)(C)C(=O)N1CCC[C@H]1C(=O)NC(C)(C)C(=O)NC(C)(C)C(=O)N1CCC[C@H]1C(=O)NC(C)(C)C(=O)NC(C)(C)C(=O)N1CCC[C@H]1C(=O)N[C@@H](C)C(=O)NC(C)(C)C(=O)NCCC(=O)N[C@@H](C)C(=O)NC(C)(C)C(=O)NC(C)(C)C(=O)NCCC(=O)NC(C)(C)C(=O)NC(C)(C)C(=O)NC(C)(C)C(=O)N[C@@H](C)C(=O)NCCC(=O)O,MDA-MB-231,"cell growth or viability, MTT",,24 h,IC50,1000 nM
CC(C)=CCOc1c2occc2cc2ccc(=O)oc12,MRC5,"cell growth or viability, MTT",,24 h,IC50,> 100000 nM
CN(C)CCc1c[nH]c2ccccc12,,,"human, plasma","intravenous, 9 mg, 7 min, healthy volunteers, infusion",concentration,15.9 ng/mL
COc1ccc(C(=O)Nc2ccccc2C(=O)N[C@H](C(=O)N[C@H](CO)C(C)C)C(C)C)cc1,MRC5,"cell growth or viability, MTT",,72 h,CC50,> 250 µM
CONC(=O)[C@H]1[C@@H](O)[C@@]2(O)c3c(OC)cc(OC)cc3O[C@@]2(c2ccc(OC)cc2)[C@@H]1c1ccccc1,MDA-MB-231,"cell growth or viability, SRB",,,IC50,1.9 nM
CC(C)[C@H](NC(=O)c1ccccc1NC(=O)c1ccccc1)C(=O)N[C@H](CO)C(C)C,MRC5,"cell growth or viability, MTT",,72 h,CC50,> 250 µM
CC(=O)NC(CC(C)C)C(=O)NC(CC(C)C)C(=O)NC(Cc1ccc(O)cc1)C(N)=O (centres unmarked),"ABCB1 (Cricetulus griseus, UniProt P21448)","binding, fluorescence",,,Kd,28 µM
